The target in assay [1] is T1, Retinoic acid receptor alpha/Retinoid X receptor alpha (Homo sapiens) (UniProt P10276+P19793). The assay can be described thus: Activity at RARalpha/RXRalpha ligand binding domain assessed as stabilization of RXR helix H12 by fluorescence anisotropy in presence of up to 10 uM coactivator peptide TIF-NR2. It is filed as protein-complex assay. Summed up: (§1)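 Heterodimer (0.120 µM, dye on the RXRα C-terminus) with 10 µM ligand. Anisotropy was read at excitation 470 nm and emission 530 nm, with at least three independent measurements.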
(In general: Polarisation of emitted light reports the rotation of a fluorescent probe.)

The target of assay [2] is T1, Retinoic acid receptor alpha/Retinoid X receptor alpha (Homo sapiens). The experiment in a line: Activity at RARalpha/RXRalpha ligand binding domain assessed as stabilization of RXR helix H12 by fluorescence anisotropy. It is filed as protein-complex assay. Summed up: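 RARα-RXRα LBD heterodimer, 0.120 µM, carrying a fluorescent dye attached to the RXRα C-terminus. Steady-state anisotropy was read with excitation at 470 nm and emission at 530 nm, with ligand at saturating concentration. At least three independent measurements were made per sample.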

Assay [3] deals with T2, Retinoic acid receptor RXR-beta (Homo sapiens) (UniProt P28702).
T2 sequence (whole entry): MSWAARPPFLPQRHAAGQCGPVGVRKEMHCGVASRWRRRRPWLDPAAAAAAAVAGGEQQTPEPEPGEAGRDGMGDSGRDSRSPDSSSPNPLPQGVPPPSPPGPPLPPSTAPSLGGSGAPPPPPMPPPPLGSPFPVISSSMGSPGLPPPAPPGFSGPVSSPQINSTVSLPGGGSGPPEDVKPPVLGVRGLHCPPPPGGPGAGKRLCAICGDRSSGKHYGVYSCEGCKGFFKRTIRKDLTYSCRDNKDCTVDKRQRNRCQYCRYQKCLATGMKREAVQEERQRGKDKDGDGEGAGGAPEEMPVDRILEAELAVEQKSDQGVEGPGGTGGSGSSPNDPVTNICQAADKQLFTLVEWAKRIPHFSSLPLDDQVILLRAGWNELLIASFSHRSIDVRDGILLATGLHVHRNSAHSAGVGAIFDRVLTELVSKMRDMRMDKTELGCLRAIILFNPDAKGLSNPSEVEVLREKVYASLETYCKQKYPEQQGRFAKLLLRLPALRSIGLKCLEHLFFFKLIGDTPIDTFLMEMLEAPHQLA
The assay can be described thus: Activity at Gal4-tagged human RXRbeta receptor expressed in human HeLa cells assessed as relative transcriptional activity by luciferase reporter assay relative to CD3254. It is filed as cell-based. The arrangement: concentration or dose not given beside the values. Summed up:
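HeLa cells stably carrying a Gal4-hRXRβ chimera (RXRβ LBD fused to the GAL4 DBD) and a (Gal4)5-β-globin-luciferase reporter. Cells were grown in DMEM with 5% FCS plus G418, puromycin, hygromycin and gentamycin. They were exposed to increasing compound concentrations for 16 h at 37 °C and 5% CO2, then washed, lysed, and read for luciferase luminescence (RLU).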

The target of assay [4] is T2, Retinoic acid receptor RXR-beta (Homo sapiens). The assay can be described thus: Antagonist activity at Gal4-tagged human RXRbeta receptor expressed in human HeLa cells assessed as inhibition of CD3254-induced transcription at >=10 uM by luciferase reporter assay. It is filed as functional, cell-based. Summed up: (§2)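 Gal4-hRXRβ/(Gal4)5-β-globin-luciferase HeLa reporter cells, maintained in DMEM with 5% FCS and selection antibiotics. Cells were co-treated for 16 h at 37 °C with 3 nM of the reference RXR agonist and increasing compound concentrations. After lysis, luciferase was read as RLU to measure antagonism of agonist-induced transcription.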
For orientation: In a reporter assay the amount or activity of a reporter protein is the signal.

The target in assay [5] is T1, Retinoic acid receptor alpha/Retinoid X receptor alpha (Homo sapiens). The assay can be described thus: Activity at RARalpha/RXRalpha ligand binding domain assessed as stabilization of RXR helix H12 by fluorescence anisotropy in presence of 1 uM coactivator peptide TIF-NR2. The class given is protein-complex assay. Summed up: as §1
The target in assay [6] is T2, Retinoic acid receptor RXR-beta (Homo sapiens). The assay can be described thus: Antagonist activity at Gal4-tagged human RXRbeta receptor expressed in human HeLa cells assessed as inhibition of CD3254-induced transcription at 1 uM by luciferase reporter assay. The class given is functional, cell-based. Summed up: as §2

Molecules are shown by their SMILES. Active and inactive are the calls of the source. The calls are words filed in the database; no cut-off is given here.

With `CCCCCCOc1cc2c(cc1-c1cc(/C=C/C(=O)O)ccc1O)C(C)(C)CCC2(C)C`, the outcome in assay [1] was inactive.

In the case of `CCCCCOc1cc(-c2cc(/C=C/C(=O)O)ccc2O)cc2c1C(C)(C)CCC2(C)C`, the result in assay [2] was inactive. In addition, in assay [3], the Activity was above 10%. Further, the outcome in assay [4] and in assay [1] was Active.

As for `CCCOc1cc(-c2cc(/C=C/C(=O)O)ccc2O)cc2c1C(C)(C)CCC2(C)C`, in assay [2], the result was inactive. Also, the Activity in assay [3] was above 10%. Also, the outcome in assay [4] and in assay [1] was Active.

In the case of `COc1cc(-c2cc(/C=C/C(=O)O)ccc2O)cc2c1C(C)(C)CCC2(C)C`, the outcome in assay [2] was inactive. In addition, the Activity in assay [3] was above 30%. Further, the outcome in assay [4] and in assay [1] was Active.

On to `Cc1cc2c(cc1-c1cc(/C=C/C(=O)O)ccc1O)C(C)(C)CCC2(C)C`, for which, in assay [5], the outcome was Active.

Take `CCCCCCOc1cc(-c2cc(/C=C/C(=O)O)ccc2O)cc2c1C(C)(C)CCC2(C)C`: the outcome in assay [2] was inactive. Further, the Activity in assay [3] is above 10%. Also, the outcome in assay [4] and in assay [1] was Active.

For `CCCCOc1cc(-c2cc(/C=C/C(=O)O)ccc2O)cc2c1C(C)(C)CCC2(C)C`, the result in assay [2] was inactive. Further, the Activity in assay [3] was above 10%. Further, the result in assay [4] and in assay [1] was Active.

Turning to `CCOc1cc(-c2cc(/C=C/C(=O)O)ccc2O)cc2c1C(C)(C)CCC2(C)C`, the result in assay [2] was inactive. The Activity in assay [3] is above 10%. For the same molecule, the result in assay [4] and in assay [1] was Active.

As to `CCCCCOc1cc2c(cc1-c1cc(/C=C/C(=O)O)ccc1O)C(C)(C)CCC2(C)C`, the outcome in assay [6] was Active. Further, the outcome in assay [2], in assay [3] and in assay [1] was inactive.
